Measured values reported in ChEMBL document CHEMBL3739264, “Synthesis and bio-evaluation of novel quinolino-stilbene derivatives as potential anticancer agents” (Bioorg Med Chem, 2015).
Activity calls are given as the source filed them. The calls are words filed in the database; no cut-off is given here.

Columns and labels:
Tubulin (Homo sapiens) = Tubulin (Homo sapiens) (UniProt P68371+Q9H4B7+P0DPH7+P68366+Q13509+Q71U36+P04350+Q3ZCM7+P07437+P68363+Q9BQE3+Q6PEY2+Q13885+Q9BVA1+Q9BUF5); test: Inhibition of tubulin (unknown origin) polymerization at 6 to 12 uM measured every 1 min for 1 hr by automated plate reader analysis; assay type: protein-complex assay
How it was run: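 Cell-free assay: 4 mg/ml tubulin in 80 mM PIPES, 2 mM MgCl2, 0.5 mM EGTA, 1 mM GTP, 10% glycerol, pH 6.9, added to wells with ligand pre-warmed 2-3 min at 37°C. A340 read every min for 1 h.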

HeLa = test: Induction of mitosis arrest in human HeLa cells assessed as condensation of chromosome at 6 uM after 12 hrs using DAPI staining by immunofluorescence microscopic analysis; assay type: functional, cell-based
How it was run: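 HeLa cells on coverslips treated 12 h, fixed in ice-cold methanol at -20°C. Stained with anti-α-tubulin and anti-lamin A (primary 1:200 overnight at 4°C, fluorescent secondary 1 h) and DAPI for DNA. Mitotic morphology scored by fluorescence microscopy.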

FC(F)(F)c1cccc(/C=C\c2cc3ccccc3nc2Cl)c1 was tested, and the inhibition (Tubulin (Homo sapiens)) was “Active” and the Activity (HeLa) was “Active”.
